Assay results gathered from unrelated publications.
Each line is one published result; the experiments were not run side by side.
Target: Serine/threonine-protein kinase ULK3 (ULK3, Homo sapiens, UniProt Q6PHR2)
Residues used in one study (Q6PHR2 1-472): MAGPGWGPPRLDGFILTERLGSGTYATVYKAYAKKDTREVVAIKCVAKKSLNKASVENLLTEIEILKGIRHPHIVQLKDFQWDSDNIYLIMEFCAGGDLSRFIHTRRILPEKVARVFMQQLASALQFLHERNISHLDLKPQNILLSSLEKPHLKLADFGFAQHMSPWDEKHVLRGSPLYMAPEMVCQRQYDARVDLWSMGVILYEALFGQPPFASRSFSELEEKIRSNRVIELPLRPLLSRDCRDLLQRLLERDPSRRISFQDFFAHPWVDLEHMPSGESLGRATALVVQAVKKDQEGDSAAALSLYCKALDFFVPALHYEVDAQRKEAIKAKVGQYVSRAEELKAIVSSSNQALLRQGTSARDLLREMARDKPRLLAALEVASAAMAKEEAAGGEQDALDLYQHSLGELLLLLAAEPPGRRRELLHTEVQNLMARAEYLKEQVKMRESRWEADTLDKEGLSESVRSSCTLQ

SMILES | read-out | mode | method | concentration | quantity | result
C=CC(=O)N1CCC[C@@H](n2nc(-c3ccc(Oc4ccccc4)cc3)c3c(N)ncnc32)C1 | enzyme activity | inhibitor | – | 1 µM | inhibition | 29%
C#Cc1cc(-c2cc(Nc3nc(N[C@@H](C)c4ccc(F)cn4)ncc3Cl)n[nH]2)ccc1C=O | enzyme activity | inhibitor | – | 0.2 µM | inhibition | 57.5%
Cc1ccc(NC(=O)c2ccnc(C(F)(F)F)c2)cc1-c1cc(OCCO)nc(N2CCOCC2)c1 | binding | – | competition with immobilised ligand | 1 µM | remaining binding | 85%
C=CC(=O)N1CCC([C@@H]2CCNc3c(C(N)=O)c(-c4ccc(Oc5ccccc5)cc4)nn32)CC1 | enzyme activity | inhibitor | – | 1 µM | inhibition | 11%
CCCCC(=O)Nc1ccc(-c2ccc3ncn(CCC)c(=O)c3c2)cn1 | binding | – | competition with immobilised ligand | 0.5 µM | remaining binding | 99%
C1=C/COCc2cc(ccc2OCCN2CCCC2)Nc2nccc(n2)-c2cccc(c2)COC/1 | cell-free assay | – | – | 0.1 µM | remaining signal | 57%
COc1ccc2oc(-c3ccc4nc(N)oc4c3)c/c(=N\c3ccccc3NC(=O)CCN)c2c1 | binding | – | – | 1 µM | remaining binding | 96%
CN1CCN(C(=O)c2ccc(NC(=O)Nc3ccc(N(C)c4ccnc(Nc5ccc(CS(C)(=O)=O)cc5)n4)cc3)cc2)CC1 | binding | – | competition with immobilised ligand | 1 µM | remaining binding | 7.6%
